Structures are written as SMILES.

We go through two molecules from ChEMBL document CHEMBL1153277 (Bioorg Med Chem Lett, 2009).

Data set [1] has as its target T1, Muscarinic acetylcholine receptor M4 (Homo sapiens, UniProt P08173).
T1 sequence (P08173 whole entry): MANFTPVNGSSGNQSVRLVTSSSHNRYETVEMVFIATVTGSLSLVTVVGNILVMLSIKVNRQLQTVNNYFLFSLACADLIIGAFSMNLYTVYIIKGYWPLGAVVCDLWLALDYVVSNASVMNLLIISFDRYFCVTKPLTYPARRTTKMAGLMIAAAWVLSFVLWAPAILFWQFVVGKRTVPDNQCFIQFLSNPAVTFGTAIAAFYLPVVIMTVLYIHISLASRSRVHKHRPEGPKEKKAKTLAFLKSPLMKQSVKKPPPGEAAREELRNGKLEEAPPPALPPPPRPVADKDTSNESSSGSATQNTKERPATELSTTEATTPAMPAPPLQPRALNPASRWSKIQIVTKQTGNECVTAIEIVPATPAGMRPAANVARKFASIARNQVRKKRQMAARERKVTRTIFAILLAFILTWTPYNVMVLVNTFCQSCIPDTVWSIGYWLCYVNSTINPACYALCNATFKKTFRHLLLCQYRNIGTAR
The experiment in a line: Inhibition of human recombinant muscarinic M4 receptor.

Data set [2] concerns the target T2, Muscarinic acetylcholine receptor M1 (Homo sapiens, UniProt P11229).
T2 sequence (P11229 whole entry): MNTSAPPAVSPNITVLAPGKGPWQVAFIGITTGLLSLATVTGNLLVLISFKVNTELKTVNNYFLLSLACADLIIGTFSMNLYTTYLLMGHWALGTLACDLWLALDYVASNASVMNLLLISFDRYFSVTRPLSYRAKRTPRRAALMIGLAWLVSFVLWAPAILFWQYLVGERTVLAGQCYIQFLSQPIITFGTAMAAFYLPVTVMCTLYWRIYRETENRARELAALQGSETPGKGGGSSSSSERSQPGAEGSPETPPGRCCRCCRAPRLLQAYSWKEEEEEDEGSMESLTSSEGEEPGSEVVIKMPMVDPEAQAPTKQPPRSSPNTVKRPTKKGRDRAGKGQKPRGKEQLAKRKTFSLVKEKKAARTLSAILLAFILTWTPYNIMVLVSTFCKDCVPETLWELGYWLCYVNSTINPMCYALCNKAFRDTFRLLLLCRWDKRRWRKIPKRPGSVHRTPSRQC
The experiment in a line: Inhibition of human recombinant muscarinic M1 receptor.

Data set [3] deals with Neuronal acetylcholine receptor; alpha3/beta4 (Homo sapiens, UniProt P30926+P32297). The experiment in a line: Antagonist activity at human alpha3beta4 nAChR expressed in HEK293 cells by calcium influx assay. The class given is functional, cell-based.
Chain of Neuronal acetylcholine receptor; alpha3/beta4 (P30926 whole entry): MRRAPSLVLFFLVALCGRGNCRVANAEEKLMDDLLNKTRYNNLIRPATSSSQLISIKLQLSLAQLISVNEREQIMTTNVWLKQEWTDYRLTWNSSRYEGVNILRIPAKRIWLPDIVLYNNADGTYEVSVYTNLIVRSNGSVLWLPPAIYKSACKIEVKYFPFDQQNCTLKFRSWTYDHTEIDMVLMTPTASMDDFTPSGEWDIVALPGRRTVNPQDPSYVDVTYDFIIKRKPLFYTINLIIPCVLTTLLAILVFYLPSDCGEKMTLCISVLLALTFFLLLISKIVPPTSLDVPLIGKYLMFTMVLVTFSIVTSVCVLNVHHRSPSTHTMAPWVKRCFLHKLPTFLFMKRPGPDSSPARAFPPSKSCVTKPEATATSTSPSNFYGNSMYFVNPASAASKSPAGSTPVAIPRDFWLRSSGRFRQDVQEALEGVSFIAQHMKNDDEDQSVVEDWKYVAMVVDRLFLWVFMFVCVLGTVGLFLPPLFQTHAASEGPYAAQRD
Chain of Neuronal acetylcholine receptor; alpha3/beta4 (P32297 whole entry): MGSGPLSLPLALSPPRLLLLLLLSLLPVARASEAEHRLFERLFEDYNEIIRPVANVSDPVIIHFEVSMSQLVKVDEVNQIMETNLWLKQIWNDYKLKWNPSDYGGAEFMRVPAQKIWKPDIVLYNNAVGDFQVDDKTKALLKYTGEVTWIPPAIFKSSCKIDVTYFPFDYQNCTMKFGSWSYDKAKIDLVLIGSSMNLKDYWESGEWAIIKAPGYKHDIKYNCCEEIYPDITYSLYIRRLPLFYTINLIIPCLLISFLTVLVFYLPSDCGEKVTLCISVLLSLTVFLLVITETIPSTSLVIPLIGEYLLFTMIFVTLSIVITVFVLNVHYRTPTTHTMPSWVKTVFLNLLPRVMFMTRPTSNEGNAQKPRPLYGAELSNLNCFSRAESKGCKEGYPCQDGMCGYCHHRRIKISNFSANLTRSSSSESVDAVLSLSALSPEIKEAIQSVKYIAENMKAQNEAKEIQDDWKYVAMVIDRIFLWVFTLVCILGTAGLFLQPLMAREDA
Data set [4] has as its target Acetylcholine receptor; alpha1/beta1/delta/gamma (Homo sapiens, UniProt P02708+P07510+P11230+Q07001). The experiment in a line: Antagonist activity at human alpha-1-beta-1-gamma-delta nAChR expressed in human TE671 cells by calcium influx assay. Type of data set: functional, cell-based, TE-671.
Data set [5] is filed under the species Homo sapiens. The experiment in a line: Selectivity for human 5HT3 receptor over human alpha7 nAChR.
The target of data set [6] is T3, Muscarinic acetylcholine receptor M5 (Homo sapiens, UniProt P08912).
T3 sequence (P08912 whole entry): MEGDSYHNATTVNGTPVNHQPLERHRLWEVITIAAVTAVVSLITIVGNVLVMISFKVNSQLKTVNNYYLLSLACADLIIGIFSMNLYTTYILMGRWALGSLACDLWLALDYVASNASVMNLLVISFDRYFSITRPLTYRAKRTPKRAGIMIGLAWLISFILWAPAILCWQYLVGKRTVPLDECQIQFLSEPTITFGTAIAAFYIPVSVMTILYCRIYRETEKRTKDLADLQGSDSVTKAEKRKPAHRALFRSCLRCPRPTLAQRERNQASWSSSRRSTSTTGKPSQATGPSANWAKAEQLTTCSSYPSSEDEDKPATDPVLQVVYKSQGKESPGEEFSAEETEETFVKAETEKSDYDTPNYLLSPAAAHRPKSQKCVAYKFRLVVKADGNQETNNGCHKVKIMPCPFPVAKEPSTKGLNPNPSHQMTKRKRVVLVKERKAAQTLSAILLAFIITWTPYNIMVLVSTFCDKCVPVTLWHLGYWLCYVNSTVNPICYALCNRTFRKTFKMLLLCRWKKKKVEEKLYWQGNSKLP
Kind of data set: Inhibition of human recombinant muscarinic M5 receptor.

The species entered for data set [7] is Homo sapiens. The experiment in a line: Selectivity for human alpha3beta4 nAChR over human alpha7 nAChR.
Data set [8] concerns the target Neuronal acetylcholine receptor; alpha4/beta2 (Homo sapiens, UniProt P17787+P43681). The experiment in a line: Antagonist activity at human alpha4beta2 nAChR expressed in HEK293 cells by calcium influx assay. The class given is functional, cell-based.
The target in data set [9] is T4, 5-hydroxytryptamine receptor 3A (Homo sapiens, UniProt P46098).
T4 sequence (P46098 whole entry): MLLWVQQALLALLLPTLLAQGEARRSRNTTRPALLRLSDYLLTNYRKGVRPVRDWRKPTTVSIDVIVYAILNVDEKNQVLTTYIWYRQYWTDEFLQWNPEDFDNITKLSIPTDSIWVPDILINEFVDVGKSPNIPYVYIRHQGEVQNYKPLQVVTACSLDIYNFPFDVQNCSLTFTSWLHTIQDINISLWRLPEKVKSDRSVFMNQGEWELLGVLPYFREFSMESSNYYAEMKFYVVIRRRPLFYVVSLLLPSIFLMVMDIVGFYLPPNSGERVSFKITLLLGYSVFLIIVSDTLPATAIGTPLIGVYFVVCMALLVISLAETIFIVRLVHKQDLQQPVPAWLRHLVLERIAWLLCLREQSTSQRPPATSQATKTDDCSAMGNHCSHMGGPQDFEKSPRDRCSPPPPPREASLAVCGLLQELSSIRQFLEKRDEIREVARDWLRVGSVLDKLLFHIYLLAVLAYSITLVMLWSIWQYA
Kind of data set: Antagonist activity at human 5HT3 receptor by calcium influx assay. The class given is functional.

The species named for data set [10] is Homo sapiens. The experiment in a line: Selectivity for human alpha4beta2 nAChR over human alpha7 nAChR.
Data set [11] has as its target Muscarinic acetylcholine receptor M3 (Homo sapiens, UniProt P20309). Kind of data set: Inhibition of human recombinant muscarinic M3 receptor.
Data set [12] has as its target T5, Muscarinic acetylcholine receptor M2 (Homo sapiens, UniProt P08172).
T5 sequence (P08172 whole entry): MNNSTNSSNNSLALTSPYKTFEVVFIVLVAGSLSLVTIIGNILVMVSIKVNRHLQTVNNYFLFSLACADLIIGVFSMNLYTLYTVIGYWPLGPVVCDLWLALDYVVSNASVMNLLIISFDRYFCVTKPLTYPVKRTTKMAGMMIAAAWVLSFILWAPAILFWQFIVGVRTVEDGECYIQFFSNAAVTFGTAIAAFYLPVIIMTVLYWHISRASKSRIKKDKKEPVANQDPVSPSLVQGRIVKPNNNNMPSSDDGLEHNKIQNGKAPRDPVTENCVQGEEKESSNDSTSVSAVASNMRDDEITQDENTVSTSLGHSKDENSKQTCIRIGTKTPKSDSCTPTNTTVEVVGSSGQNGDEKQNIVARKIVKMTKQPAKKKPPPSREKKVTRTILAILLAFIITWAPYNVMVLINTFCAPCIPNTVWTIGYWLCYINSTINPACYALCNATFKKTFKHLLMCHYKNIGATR
The experiment in a line: Inhibition of human recombinant muscarinic M2 receptor.

The species named for data set [13] is Homo sapiens. The experiment in a line: Selectivity for human alpha-1-beta-1-gamma-delta nAChR over human alpha7 nAChR.
In data set [14] the test system is Mus musculus. Kind of data set: Plasma concentration in DBA/2 mouse at 30 umol/kg, po after 1 hr. Conditions: in vivo. The class given is ADME, organism-based. Summed up: (§1)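 Mice (n = 6) dosed 30 µmol/kg po. Brain and plasma levels measured at 1 h and 4 h after dosing, reported as pmol/g.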
Data set [15] can be described thus: Octanol-water partition coefficient, log P of the compound. Type of data set: physicochemical.
The nature of data set [16]: Protein binding in rat plasma assessed as fraction unbound. Type of data set: ADME, cell-free. The method in brief:
(§2)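 Binding to human and rat plasma protein, reported as the free (unbound) fraction in %.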

The nature of data set [17]: Metabolic stability in mouse liver microsomes assessed as hepatic extraction ratio. Type of data set: ADME, Microsome. Conditions: read-out: Activity. The method in brief: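 Compound incubated with mouse or human liver microsomes. In vitro hepatic extraction ratio reported as % compound depleted at the end of the experiment; half-life also given.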
For data set [18], the system named is Mus musculus. The experiment in a line: Plasma concentration in DBA/2 mouse at 30 umol/kg, po after 4 hrs. Conditions: in vivo. The class given is ADME, organism-based. The method in brief: as §1
Data set [19] is described as follows: Protein binding in human plasma assessed as fraction unbound. Type of data set: ADME, cell-free. Summed up:
as §2

In data set [20] the test system is Brain. Kind of data set: Drug level in DBA/2 mouse brain at 30 umol/kg, po after 1 hr. Type of data set: ADME, organism-based. To be noted: in vivo. The method in brief:
as §1

Data set [21] relates to Brain. Kind of data set: Drug level in DBA/2 mouse brain at 30 umol/kg, po after 4 hrs. The class given is ADME, organism-based. To be noted: in vivo. Summed up:
as §1

Data set [22] has as its target Voltage-gated inwardly rectifying potassium channel KCNH2 (Homo sapiens, UniProt Q12809). The experiment in a line: Inhibition of human ERG by patch-clamp technique.
Data set [23] has as its target Neuronal acetylcholine receptor subunit alpha-7 (Homo sapiens, UniProt P36544). The experiment in a line: Agonist activity at human recombinant alpha7 nAChR expressed in rat GH3 cells by calcium influx assay. The class given is functional, cell-based. The method in brief: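 GH3 cells recombinantly expressing human α7 nAChR; agonist activity. Each compound run in duplicate. EC50 taken from individual 8-point concentration-response curves and expressed as pEC50, with Emax given in %.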

A short description of data set [24]: Inhibition of sodium channel at 30 uM by patch-clamp technique.
Data set [25] deals with Heart. The experiment in a line: Toxicity in langendorff isolated rabbit heart assessed as effect on QT interval prolongation up to 10 uM by whole heart assay. The class given is tissue-based, Oryctolagus cuniculus. Summed up:
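Langendorff isolated rabbit heart, ex vivo whole-heart preparation. QT interval monitored at concentrations up to 10 µM.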

Chain of Neuronal acetylcholine receptor; alpha4/beta2 (P17787 whole entry): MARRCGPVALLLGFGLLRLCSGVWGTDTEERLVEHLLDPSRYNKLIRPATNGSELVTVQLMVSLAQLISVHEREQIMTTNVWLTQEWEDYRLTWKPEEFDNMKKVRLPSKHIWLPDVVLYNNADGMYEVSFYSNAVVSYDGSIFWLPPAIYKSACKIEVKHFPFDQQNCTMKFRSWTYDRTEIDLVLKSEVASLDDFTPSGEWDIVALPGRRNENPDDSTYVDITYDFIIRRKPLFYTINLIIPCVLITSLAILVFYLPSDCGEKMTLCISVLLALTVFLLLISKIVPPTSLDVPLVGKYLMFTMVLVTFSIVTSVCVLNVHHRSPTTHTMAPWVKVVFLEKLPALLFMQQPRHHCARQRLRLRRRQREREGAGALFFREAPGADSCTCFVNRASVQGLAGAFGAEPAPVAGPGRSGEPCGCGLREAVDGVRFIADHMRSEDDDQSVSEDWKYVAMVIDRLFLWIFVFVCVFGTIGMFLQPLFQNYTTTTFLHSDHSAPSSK
Chain of Neuronal acetylcholine receptor; alpha4/beta2 (P43681 whole entry): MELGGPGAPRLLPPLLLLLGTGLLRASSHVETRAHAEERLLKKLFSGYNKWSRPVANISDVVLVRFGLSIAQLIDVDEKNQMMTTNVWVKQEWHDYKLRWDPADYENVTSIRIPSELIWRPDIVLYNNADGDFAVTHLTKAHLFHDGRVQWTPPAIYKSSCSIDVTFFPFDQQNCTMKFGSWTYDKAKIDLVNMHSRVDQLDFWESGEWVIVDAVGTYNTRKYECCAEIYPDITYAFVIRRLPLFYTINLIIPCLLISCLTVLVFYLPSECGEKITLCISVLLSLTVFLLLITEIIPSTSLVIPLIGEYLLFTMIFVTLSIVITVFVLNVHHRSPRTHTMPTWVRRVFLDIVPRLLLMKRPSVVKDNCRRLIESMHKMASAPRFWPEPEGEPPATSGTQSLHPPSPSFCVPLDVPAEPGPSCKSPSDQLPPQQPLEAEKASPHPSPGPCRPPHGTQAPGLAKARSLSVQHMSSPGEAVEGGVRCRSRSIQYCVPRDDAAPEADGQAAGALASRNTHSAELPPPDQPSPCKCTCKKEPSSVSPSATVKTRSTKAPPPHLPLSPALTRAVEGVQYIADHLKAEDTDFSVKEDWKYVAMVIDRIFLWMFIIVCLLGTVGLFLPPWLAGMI
Chain of Acetylcholine receptor; alpha1/beta1/delta/gamma (P02708 whole entry): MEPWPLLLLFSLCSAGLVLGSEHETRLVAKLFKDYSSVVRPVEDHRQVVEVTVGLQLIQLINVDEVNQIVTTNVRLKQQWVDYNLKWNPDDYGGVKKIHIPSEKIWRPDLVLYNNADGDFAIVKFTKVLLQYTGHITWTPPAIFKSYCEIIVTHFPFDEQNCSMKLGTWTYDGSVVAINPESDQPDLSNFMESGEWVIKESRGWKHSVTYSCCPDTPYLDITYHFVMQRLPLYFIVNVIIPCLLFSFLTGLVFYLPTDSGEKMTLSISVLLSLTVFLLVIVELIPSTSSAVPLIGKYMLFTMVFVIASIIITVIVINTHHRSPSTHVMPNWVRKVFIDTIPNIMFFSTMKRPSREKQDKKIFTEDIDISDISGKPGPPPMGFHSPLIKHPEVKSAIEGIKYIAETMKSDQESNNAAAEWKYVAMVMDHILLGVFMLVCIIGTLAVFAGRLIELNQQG
Chain of Acetylcholine receptor; alpha1/beta1/delta/gamma (P07510 whole entry): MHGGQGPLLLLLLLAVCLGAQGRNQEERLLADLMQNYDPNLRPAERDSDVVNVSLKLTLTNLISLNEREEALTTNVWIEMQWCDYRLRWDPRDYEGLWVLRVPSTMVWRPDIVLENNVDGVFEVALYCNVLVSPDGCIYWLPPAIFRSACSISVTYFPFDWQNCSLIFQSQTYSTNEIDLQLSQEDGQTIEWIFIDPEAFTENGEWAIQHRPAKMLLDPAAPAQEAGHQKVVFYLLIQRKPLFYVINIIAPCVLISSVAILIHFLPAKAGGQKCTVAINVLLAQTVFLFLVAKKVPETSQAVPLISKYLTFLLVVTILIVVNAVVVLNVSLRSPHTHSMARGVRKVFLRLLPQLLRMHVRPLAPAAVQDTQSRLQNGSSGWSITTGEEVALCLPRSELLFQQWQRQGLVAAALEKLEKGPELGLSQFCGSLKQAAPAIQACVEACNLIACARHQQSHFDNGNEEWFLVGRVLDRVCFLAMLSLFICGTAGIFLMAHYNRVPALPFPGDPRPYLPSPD
Chain of Acetylcholine receptor; alpha1/beta1/delta/gamma (P11230 whole entry): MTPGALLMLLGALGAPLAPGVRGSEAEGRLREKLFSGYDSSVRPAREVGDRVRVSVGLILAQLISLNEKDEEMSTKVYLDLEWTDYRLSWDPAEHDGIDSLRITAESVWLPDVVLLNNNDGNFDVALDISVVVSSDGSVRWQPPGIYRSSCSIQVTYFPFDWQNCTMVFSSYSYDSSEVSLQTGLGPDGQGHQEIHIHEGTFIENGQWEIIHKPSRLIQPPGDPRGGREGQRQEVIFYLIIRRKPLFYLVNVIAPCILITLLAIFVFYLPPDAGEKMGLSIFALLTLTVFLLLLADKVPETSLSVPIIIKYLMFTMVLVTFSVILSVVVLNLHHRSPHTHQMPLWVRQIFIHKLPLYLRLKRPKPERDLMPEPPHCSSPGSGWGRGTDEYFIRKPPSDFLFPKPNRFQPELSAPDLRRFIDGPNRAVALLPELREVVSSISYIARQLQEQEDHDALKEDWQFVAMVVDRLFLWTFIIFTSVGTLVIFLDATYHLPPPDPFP
Chain of Acetylcholine receptor; alpha1/beta1/delta/gamma (Q07001 whole entry): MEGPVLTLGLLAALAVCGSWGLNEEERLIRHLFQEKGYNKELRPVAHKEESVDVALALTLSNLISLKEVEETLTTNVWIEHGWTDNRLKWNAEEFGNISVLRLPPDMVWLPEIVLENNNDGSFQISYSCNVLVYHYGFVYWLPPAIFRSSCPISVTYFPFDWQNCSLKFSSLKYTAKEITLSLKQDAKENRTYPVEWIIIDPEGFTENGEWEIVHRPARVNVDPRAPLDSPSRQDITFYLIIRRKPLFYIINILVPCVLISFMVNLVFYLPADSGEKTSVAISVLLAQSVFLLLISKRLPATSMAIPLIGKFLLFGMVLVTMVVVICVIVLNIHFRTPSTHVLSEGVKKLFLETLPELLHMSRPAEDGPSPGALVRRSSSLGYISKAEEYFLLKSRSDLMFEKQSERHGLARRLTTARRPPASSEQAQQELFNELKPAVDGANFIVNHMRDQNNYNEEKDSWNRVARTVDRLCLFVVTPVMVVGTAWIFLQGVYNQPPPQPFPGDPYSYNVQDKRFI
Chain of Neuronal acetylcholine receptor subunit alpha-7 (P36544 whole entry): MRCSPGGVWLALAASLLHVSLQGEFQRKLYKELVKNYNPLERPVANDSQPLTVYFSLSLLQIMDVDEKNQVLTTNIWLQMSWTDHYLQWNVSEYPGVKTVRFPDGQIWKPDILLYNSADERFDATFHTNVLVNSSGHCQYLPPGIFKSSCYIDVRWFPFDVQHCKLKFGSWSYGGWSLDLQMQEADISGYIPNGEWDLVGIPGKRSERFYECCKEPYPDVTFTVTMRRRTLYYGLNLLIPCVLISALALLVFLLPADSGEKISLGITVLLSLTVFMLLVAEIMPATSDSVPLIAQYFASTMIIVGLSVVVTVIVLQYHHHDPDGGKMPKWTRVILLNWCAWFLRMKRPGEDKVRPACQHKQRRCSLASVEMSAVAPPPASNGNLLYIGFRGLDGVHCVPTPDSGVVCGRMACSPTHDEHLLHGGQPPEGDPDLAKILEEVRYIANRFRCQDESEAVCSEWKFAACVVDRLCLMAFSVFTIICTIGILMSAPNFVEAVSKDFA

In the case of `C[C@H](OC(=O)N[C@@H]1CN2CCC1CC2)c1ccccc1F`, the IC50 in data set [1] was greater than 10 µM; in data set [2], greater than 10 µM; in [3] it was 20 µM; in data set [4], 126 µM; in data set [6], greater than 10 µM; in data set [8], 25.1 µM. Also, the half-inhibitory concentration (IC50) in data set [9] was 20 µM; in [11], greater than 10 µM; in [12], greater than 10 µM. In addition, the Ratio stood at 200 in data set [5], 200 in data set [7], 251 in [10] and 1260 in data set [13].

On to `CN1C(=O)[C@@H](CN2CCCCC2)C[C@H]1C#Cc1ccccc1` (relative stereo), for which the Cp in data set [14] is reported as 18 pmol/g; in data set [18], 4 pmol/g. Further, the lipophilicity (logP) in data set [15] is 3.7. Also, the half-inhibitory concentration (IC50) is 1.26 µM in [3]; 12.6 µM in [4]; 7.94 µM in [8]; 251 µM in data set [9]; 6.85 µM in data set [22]. In addition, the Ratio is 26400 in [5], 126 in [7], 820 in data set [10] and 1300 in data set [13]. Besides, the free fraction (fraction unbound) was determined as 0.31 in data set [16] and 0.17 in [19]. In addition, the hepatic extraction ratio in [17] was 0.9. The Drug uptake in data set [20] amounted to 239 pmol/g; in [21], 64 pmol/g. Moreover, the EC50 in [23] is 0.01 µM. Moreover, the Emax in data set [23] was 104%. Besides, the inhibition in data set [24] amounted to 33%. Besides, the Activity entry in [25] is reported as “Non-toxic”.
